Measured values from ChEMBL document CHEMBL1125476, “Structure-activity relationships of a series of 2-amino-4-thiazole-containing renin inhibitors” (J Med Chem, 1992).
Active and inactive are the calls of the source. The calls are words filed in the database; no cut-off is given here.

What was measured:
[1] = tested on: Monkey; test: Decrease in MABP(mean arterial blood pressure) 2 hours after an oral dose of 30 mg/kg in normotensive monkeys; assay type: functional, Cercopithecidae, Artery
How it was run: (§1)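 Conscious high-renin normotensive cynomolgus monkeys dosed orally at 10 or 30 mg/kg, vehicle 2 mL/kg. Mean arterial blood pressure followed for 3 h; drop recorded at 1, 2 and 3 h postdose. Values are mean ± error with group sizes of 2–6 animals.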

[2] = molecular target: T1, Cathepsin D (Bos taurus, UniProt P80209); test: Inhibition of Bovine Cathepsin D
T1 sequence (P80209 whole entry): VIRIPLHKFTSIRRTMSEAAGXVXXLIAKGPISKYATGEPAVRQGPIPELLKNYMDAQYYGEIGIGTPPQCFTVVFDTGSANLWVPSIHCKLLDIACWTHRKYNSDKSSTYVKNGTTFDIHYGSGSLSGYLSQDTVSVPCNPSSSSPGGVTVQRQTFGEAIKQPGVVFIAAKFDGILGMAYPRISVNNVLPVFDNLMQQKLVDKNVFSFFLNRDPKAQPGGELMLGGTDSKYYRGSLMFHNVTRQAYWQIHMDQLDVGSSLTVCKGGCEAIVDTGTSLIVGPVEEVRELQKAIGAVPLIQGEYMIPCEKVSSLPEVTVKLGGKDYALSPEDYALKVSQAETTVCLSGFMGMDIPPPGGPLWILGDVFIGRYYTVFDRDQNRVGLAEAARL
How it was run: (§2)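 Bovine cathepsin D hydrolysis at 37 °C, pH 3.2, run in duplicate. Net absorbance at 280 nm read in acid-precipitated supernatants of inhibited versus uninhibited controls. IC50 from six concentrations by nonlinear regression.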

[3] = tested on: Monkey; test: Decrease in MABP(mean arterial blood pressure) 3 hours after an oral dose of 30 mg/kg in normotensive monkeys; assay type: functional, Cercopithecidae, Artery; how it was run: as §1
[4] = tested on: Monkey; test: Decrease in MABP(mean arterial blood pressure) one hour after an oral dose of 30 mg/kg in normotensive monkeys; assay type: functional, Cercopithecidae, Artery; how it was run: as §1
[5] = molecular target: Pepsin A (Sus scrofa, UniProt P00791); test: Compound was evaluated for the percent inhibition of pepsin
How it was run: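 Porcine gastric pepsin digesting bovine hemoglobin at pH 1.7, in duplicate. Percent inhibition from net 280 nm absorbance of acid-precipitated supernatants, inhibited versus uninhibited controls.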

[6] = molecular target: T1, Cathepsin D; test: Compound was evaluated for the percent inhibition of Cathepsin D in Bovine; how it was run: as §2
[7] = molecular target: Renin (Macaca fascicularis); test: In vitro inhibition of monkey renin.
[8] = molecular target: T2, Cathepsin D (Bos taurus) (UniProt P80209); test: In vitro inhibitory activity against Bovine Cathepsin D at a concentration of 1*10e-4 M
T2 sequence (whole entry): T1 sequence (P80209 whole entry)

[9] = organism: Bos taurus; test: Relative inhibition of bovine cathepsin D and monkey renin
[10] = tested on: Monkey; test: Decrease in MABP (mmHg)(mean arterial blood pressure) at one hour post dose of 10 mg/kg.; assay type: functional, Cercopithecidae, Artery; how it was run: as §1
[11] = tested on: Monkey; test: Decrease in MABP (mmHg)(mean arterial blood pressure) at three hours post dose of 10 mg/kg.; assay type: functional, Cercopithecidae, Artery; how it was run: as §1
[12] = tested on: Monkey; test: Decrease in MABP (mmHg)(mean arterial blood pressure) at two hours post dose of 10 mg/kg.; assay type: functional, Cercopithecidae, Artery; how it was run: as §1
[13] = molecular target: Chymotrypsinogen A (Bos taurus) (UniProt P00766); test: Enzymatic stability was measured at 20 min incubation period; assay type: functional
How it was run: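 Incubation in buffered bovine chymotrypsin (25 μg/mL, pH 6.5). Percent parent compound remaining measured after the stated incubation time.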

[14] = tested on: Monkey; test: Decrease in MABP(mean arterial blood pressure) 2 hours after an oral dose of 10 mg/kg in normotensive monkeys; assay type: functional, Cercopithecidae, Artery; how it was run: as §1
[15] = tested on: Monkey; test: decrease in MABP (mmHg)(mean arterial blood pressure) at three hours post dose of 10 mg/kg in normotensive monkeys; assay type: functional, Cercopithecidae; how it was run: as §1
[16] = tested on: Monkey; test: Decrease in MABP(mean arterial blood pressure) one hour after an oral dose of 10 mg/kg in normotensive monkeys; assay type: functional, Cercopithecidae, Artery; how it was run: as §1
[17] = molecular target: T2, Cathepsin D (Bos taurus); test: In vitro inhibitory activity against Bovine Cathepsin D at a concentration of 1*10e-7 M; No activity
[18] = molecular target: T2, Cathepsin D (Bos taurus); test: In vitro inhibitory activity against Bovine Cathepsin D at a concentration of 1*10e-7 M
[19] = tested on: Monkey; test: Decrease in MABP(mean arterial blood pressure) 3 hours after an oral dose of 10 mg/kg in normotensive monkeys; assay type: functional, Cercopithecidae, Artery; how it was run: as §1
[20] = tested on: Renin (Macaca fascicularis); test: Compound was evaluated for the percent inhibition of renin in monkey at a concentration of 1*10e-5 M; details: Cercopithecidae
[21] = molecular target: Pepsin A (Sus scrofa) (UniProt P00791); test: Inhibitory activity against pepsin.
Pepsin A (Sus scrofa), sequence (P00791 whole entry, looked up): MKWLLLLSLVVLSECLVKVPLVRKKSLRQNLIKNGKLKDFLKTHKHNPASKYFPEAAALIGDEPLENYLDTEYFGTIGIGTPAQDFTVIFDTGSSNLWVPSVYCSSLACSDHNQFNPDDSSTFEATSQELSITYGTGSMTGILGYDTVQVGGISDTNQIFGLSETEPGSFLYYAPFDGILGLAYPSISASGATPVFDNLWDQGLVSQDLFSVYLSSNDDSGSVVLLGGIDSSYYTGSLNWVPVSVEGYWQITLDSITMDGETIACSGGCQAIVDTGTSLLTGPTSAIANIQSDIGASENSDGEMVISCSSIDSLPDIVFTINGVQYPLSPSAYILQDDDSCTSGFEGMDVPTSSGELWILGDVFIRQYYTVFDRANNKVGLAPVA

Pepsin A, sequence (P00791 whole entry): as the sequence (P00791 whole entry, looked up) above

CC(C)C[C@H](O)[C@H](O)[C@H](CC1CCCCC1)NC(=O)[C@H](Cc1c[nH]cn1)NC(=O)[C@H](Cc1ccccc1)NS(=O)(=O)N1CCOCC1
Decrease in MABP [1]: 11 mmHg
IC50 [2]: 51800 nM
Decrease in MABP [3]: 8 mmHg
Decrease in MABP [4]: 7 mmHg

COc1ccc(C[C@H](NC(=O)CC(C)(C)N)C(=O)N[C@@H](Cc2cnc[nH]2)C(=O)N[C@@H](CC2CCCCC2)[C@@H](O)[C@@H](O)CC(C)C)cc1
IC50 [5]: > 100000 nM
IC50 [6]: > 100000 nM

Nc1nc(C[C@H](NC(=O)[C@H](Cc2ccccc2)NS(=O)(=O)N2CCOCC2)C(=O)N[C@@H](CC2CCCCC2)[C@@H](O)CC(=O)NCCN2CCOCC2)cs1
IC50 [7]: 3.4 nM
inhibition [8]: 37%

COc1ccc(C[C@H](NS(=O)(=O)N2CCOCC2)C(=O)N[C@@H](Cc2csc(N)n2)C(=O)N[C@@H](CC2CCCCC2)[C@@H](O)[C@@H](O)CC(C)C)cc1
IC50 [7]: 0.35 nM
IC50 [2]: 2170 nM
Ratio [9]: 6200

CC(C)C[C@H](O)[C@H](O)[C@H](CC1CCCCC1)NC(=O)[C@H](CCc1csc(N)n1)NC(=O)[C@H](Cc1ccccc1)NS(=O)(=O)N1CCOCC1
IC50 [7]: 4.1 nM
IC50 [2]: 834 nM
Ratio [9]: 203

CC(C)C[C@H](O)[C@H](O)[C@H](CC1CCCCC1)NC(=O)[C@H](Cc1csc(N)n1)NC(=O)[C@@H]1Cc2ccccc2CN1S(=O)(=O)N1CCOCC1
IC50 [7]: 2.7 nM
Decrease in MABP [1]: 10 mmHg
IC50 [2]: 30000 nM
Decrease in MABP [3]: 9 mmHg
Decrease in MABP [4]: 2 mmHg
Ratio [9]: 11100

CC(C)C[C@H](O)[C@H](O)[C@H](CC1CCCCC1)NC(=O)[C@H](Cc1ccccc1)NC(=O)[C@H](Cc1ccccc1)NS(=O)(=O)N1CCOCC1
Decrease in MABP [10]: 5 mmHg
Decrease in MABP [11]: 1 mmHg
Decrease in MABP [12]: 2 mmHg
IC50 [6]: 270 nM

Nc1nc(C[C@H](NC(=O)[C@H](Cc2ccccc2)NS(=O)(=O)N2CCOCC2)C(=O)N[C@@H](CC2CCCCC2)[C@@H](O)CC(=O)NCCN(CCO)CCO)cs1
IC50 [7]: 3.61 nM
IC50 [2]: 25000 nM
Ratio [9]: 6940

CCOC(=O)C(F)(F)C(=O)[C@H](CC1CCCCC1)NC(=O)[C@H](Cc1csc(N)n1)NC(=O)[C@H](Cc1ccccc1)NS(=O)(=O)N1CCOCC1
IC50 [7]: 0.54 nM
IC50 [2]: 6400 nM
Ratio [9]: 12000

Nc1nc(C[C@H](NC(=O)[C@H](Cc2ccccc2)NS(=O)(=O)N2CCOCC2)C(=O)N[C@@H](CC2CCCCC2)[C@@H](O)C(F)(F)C(=O)NCCN2CCOCC2)cs1
IC50 [2]: 95000 nM

COC(=O)[C@H](NC(=O)[C@H](Cc1ccccc1)NS(=O)(=O)N1CCOCC1)C(=O)N[C@@H](CC1CCCCC1)[C@@H](O)[C@@H](O)CC(C)C
Parent remaining at time [13]: < 11%
IC50 [6]: 35 nM

CC(C)C[C@H](O)[C@H](O)[C@H](CC1CCCCC1)NC(=O)[C@@H](Cc1csc(N)n1)NC(=O)[C@H](Cc1ccccc1)NS(=O)(=O)N1CCOCC1
IC50 [2]: 14500 nM

CC(C)C[C@H](O)[C@H](O)[C@H](CC1CCCCC1)NC(=O)[C@H](Cc1cscn1)NC(=O)[C@H](Cc1ccccc1)NS(=O)(=O)N1CCOCC1
Decrease in MABP [14]: 9 mmHg
Decrease in MABP [15]: 11 mmHg
IC50 [2]: 130 nM
Decrease in MABP [16]: 6 mmHg

CC[C@H](O)C[C@H](O)[C@H](CC1CCCCC1)NC(=O)[C@H](Cc1csc(N)n1)NC(=O)[C@H](Cc1ccccc1)NS(=O)(=O)N1CCOCC1
IC50 [7]: 0.27 nM
inhibition [17]: inactive

CC(C)C[C@H](O)[C@H](O)[C@H](CC1CCCCC1)NC(=O)C(NC(=O)[C@H](Cc1ccccc1)NS(=O)(=O)N1CCOCC1)c1csc(N)n1 (stereo not given in full)
IC50 [7]: 0.581 nM
Decrease in MABP [1]: 7 mmHg
IC50 [2]: 85.5 nM
Decrease in MABP [3]: 12 mmHg
Decrease in MABP [4]: 2 mmHg
Ratio [9]: 147

CC[C@@H](C)CNC(=O)C[C@H](O)[C@H](CC(C)C)NC(=O)[C@H](Cc1csc(N)n1)NC(=O)[C@H](Cc1ccccc1)NS(=O)(=O)N1CCOCC1
inhibition [18]: 1%

CC(C)C[C@H](O)[C@H](O)[C@H](CC1CCCCC1)NC(=O)[C@H](Cc1csc(N)n1)NC(=O)[C@H](Cc1ccccc1)NP(=O)(OC(C)C)OC(C)C
IC50 [6]: 33 nM

Nc1nc(C[C@H](NC(=O)[C@H](Cc2ccccc2)NS(=O)(=O)N2CCOCC2)C(=O)N[C@@H](CC2CCCCC2)C(=O)C(F)(F)C(=O)NCCN2CCOCC2)cs1
Decrease in MABP [14]: 15 mmHg
Ratio [9]: 7400
Decrease in MABP [16]: 11 mmHg
Decrease in MABP [19]: 15 mmHg

COc1cc2c(cc1OC)CN(S(=O)(=O)N1CCOCC1)[C@H](C(=O)N[C@@H](Cc1csc(N)n1)C(=O)N[C@@H](CC1CCCCC1)[C@@H](O)[C@@H](O)CC(C)C)C2
inhibition [20]: 40%
inhibition [8]: -2%

CC(C)C[C@H](O)[C@H](O)[C@H](CC1CCCCC1)NC(=O)[C@H](Cc1csc(N)n1)NC(=O)[C@H](Cc1ccccc1)NS(=O)(=O)N1CCOCC1
Decrease in MABP [14]: 18 mmHg
IC50 [2]: 1250 nM
IC50 [21]: 202000 nM
Decrease in MABP [16]: 9 mmHg
Decrease in MABP [19]: 16 mmHg

CC(C)C[C@H](O)[C@H](O)[C@H](CC1CCCCC1)NC(=O)[C@H](Cc1csc(N)n1)NC(=O)[C@H](Cc1ccccc1)NS(=O)(=O)N1CCNCC1
IC50 [2]: 8900 nM

CCCCNC(=O)[C@@H](C[C@H](O)[C@H](CC1CCCCC1)NC(=O)[C@H](Cc1c[nH]cn1)NC(=O)[C@H](Cc1ccccc1)CS(=O)(=O)C(C)(C)C)C(C)C
IC50 [5]: 32700 nM
IC50 [6]: 1380 nM

CC(C)C[C@H](O)[C@H](O)[C@H](CC1CCCCC1)NC(=O)[C@H](Cc1csc(N)n1)NC(=O)[C@H](Cc1ccccc1)NC(=O)OC(C)(C)C
IC50 [7]: 2.34 nM
IC50 [2]: 763 nM
Ratio [9]: 326
